Measured values from different studies.
Protocols differ between the studies behind these lines.
Target: Ephrin type-A receptor 6 (EPHA6, Homo sapiens, UniProt Q9UF33)
One construct used (Q9UF33 23-1036): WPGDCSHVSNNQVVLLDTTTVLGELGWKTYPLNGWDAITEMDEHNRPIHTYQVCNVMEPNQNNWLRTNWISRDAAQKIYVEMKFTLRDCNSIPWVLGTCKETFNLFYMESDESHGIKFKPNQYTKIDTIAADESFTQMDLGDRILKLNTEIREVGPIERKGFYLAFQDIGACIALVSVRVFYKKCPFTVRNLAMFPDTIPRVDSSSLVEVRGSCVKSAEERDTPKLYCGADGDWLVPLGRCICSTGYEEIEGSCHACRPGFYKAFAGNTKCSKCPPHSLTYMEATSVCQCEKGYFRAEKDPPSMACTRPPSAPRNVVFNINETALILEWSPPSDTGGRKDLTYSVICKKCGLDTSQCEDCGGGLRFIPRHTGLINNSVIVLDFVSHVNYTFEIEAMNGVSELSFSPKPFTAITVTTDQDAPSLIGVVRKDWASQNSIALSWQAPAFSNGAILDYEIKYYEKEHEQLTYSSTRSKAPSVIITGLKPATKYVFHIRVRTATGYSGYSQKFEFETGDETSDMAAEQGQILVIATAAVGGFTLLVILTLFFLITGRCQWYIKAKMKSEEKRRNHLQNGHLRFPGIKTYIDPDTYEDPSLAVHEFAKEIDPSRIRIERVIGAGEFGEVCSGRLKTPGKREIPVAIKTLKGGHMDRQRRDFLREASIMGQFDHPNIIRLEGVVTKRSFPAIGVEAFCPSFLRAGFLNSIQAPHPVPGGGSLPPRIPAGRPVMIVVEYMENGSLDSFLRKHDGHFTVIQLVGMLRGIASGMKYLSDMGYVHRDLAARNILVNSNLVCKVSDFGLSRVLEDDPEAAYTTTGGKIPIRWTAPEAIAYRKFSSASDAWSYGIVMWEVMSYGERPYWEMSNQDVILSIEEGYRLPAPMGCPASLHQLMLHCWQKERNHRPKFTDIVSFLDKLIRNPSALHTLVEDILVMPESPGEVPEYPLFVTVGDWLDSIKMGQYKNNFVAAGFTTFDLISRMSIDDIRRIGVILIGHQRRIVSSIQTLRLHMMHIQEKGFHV

With `CC(=O)N1CCC(c2ccc(C(=O)NC3=NCCN3)cc2C(F)(F)F)CC1` the remaining binding was 98% (cell-free assay; competition with immobilised ligand; 1 µM).
With `O=C(NCCCN1CCOCC1)c1ccc(Nc2ncc(Cl)c(-c3ccc(Cl)s3)n2)cc1` the remaining binding was 63% (binding; competition with immobilised ligand; 1 µM).
For `N[C@H]1CCN(c2nccc(-c3cnn4ncccc34)n2)C1`, the remaining binding was 100% (binding; 1 µM).
`CCN1CCN(Cc2ccc(C(=O)Nc3ccc(C)c(Oc4ccc5c(c4)CC(=O)N5)c3)cc2C(F)(F)F)CC1` gave a remaining binding of 100% (binding; competition with immobilised ligand; 1 µM).
`COc1ncc2cc3ccccc3nc2c1C#N` has a remaining binding of 98% (cell-free assay; competition with immobilised ligand; 5 µM).
`O=C(c1ccc(Nc2nccc(-c3cc4ccccc4s3)n2)cc1)N1CCC(N2CCCC2)CC1` gave a remaining binding of 99% (binding; competition with immobilised ligand; 1 µM).
`CN(C)c1nccc(-c2cnc3ncccn23)n1` has a remaining binding of 98% (binding; 1 µM).
With `O=C(Nc1c[nH]nc1C(=O)NC1CCNCC1)c1cc(F)cc(F)c1` the remaining binding was 100% (binding; competition with immobilised ligand; 1 µM).
With `COc1cnc(Nc2cccc(S(N)(=O)=O)c2)nc1N1CCN(c2ccccc2)CC1` the remaining binding was 100% (binding; competition with immobilised ligand; 1 µM).
`CNC(=O)Nc1ccc2c(c1)[C@@]1(CC2)OC(=O)N(CC(=O)N(Cc2ccc(F)cc2)[C@@H](C)C(F)(F)F)C1=O` gave a remaining binding of 91% (cell-free assay; competition with immobilised ligand; 1 µM).
`COc1cnc(Nc2cccc(S(N)(=O)=O)c2)nc1N1CCN(c2ccccc2)C(=O)C1` gave a remaining binding of 100% (binding; competition with immobilised ligand; 1 µM).
With `CN(C)c1ncc(F)c(-c2cnn3ncccc23)n1` the remaining binding was 82% (binding; 1 µM).
`O=C(N[C@H]1CCCCC/C=C\C2C[C@@]2(C(=O)O)NC(=O)[C@@H]2C[C@@H](Oc3ccncc3)CN2C1=O)OC1CCCC1` (stereo partly drawn) has a remaining binding of 100% (cell-free assay; competition with immobilised ligand; 1 µM).
`O=C(c1ccc(Nc2ncc(Cl)c(-c3cc4ccccc4s3)n2)cc1)N1CCC(N2CCCC2)CC1` gave a remaining binding of 69% (binding; competition with immobilised ligand; 1 µM).
`CN(CCCC(F)(F)F)c1nccc(-c2cnn3ncccc23)n1` gave a remaining binding of 89% (binding; 1 µM).
For `COc1cc(-c2cn(C3CCc4c(F)cccc4N(CC(F)(F)F)C3=O)nn2)ccc1-n1cnc(C)c1` (stereo not drawn), the remaining binding was 100% (cell-free assay; competition with immobilised ligand; 1 µM).
`C[C@@H]1CCN(c2nccc(-c3cnn4ncccc34)n2)C1` gave a remaining binding of 100% (binding; 1 µM).
With `CNCc1ccccc1-c1csc([C@H](C)Nc2nc(C)nc3cc(OC)c(OC)cc23)c1` the remaining binding was 100% (cell-free assay; competition with immobilised ligand; 1 µM).
`c1cncc(-c2cccc(Nc3nccc(NC4CCCCC4)n3)c2)c1` has a remaining binding of 96% (binding; competition with immobilised ligand; 10 µM).
The remaining binding of `CCS(=O)(=O)c1cc2cc(C[C@@](O)(CC(C)(C)c3ccc(F)cc3C(N)=O)C(F)(F)F)[nH]c2cn1` is reported as 100% (cell-free assay; competition with immobilised ligand; 1 µM).
`F[C@@H]1CCN(c2nccc(-c3cnn4ncccc34)n2)C1` gave a remaining binding of 80% (binding; 1 µM).
